Test results: ChEMBL document CHEMBL1139357, “Synthesis and anti-hepatitis B virus and anti-hepatitis C virus activities of 7-deazaneplanocin A analogues in vitro” (J Med Chem, 2009)

What was measured:
Hepatitis C virus [1] = assay: Antiviral activity against HCV in ET cells assessed as activity of luciferase reporter at 20 uM by subgenomic RNA replicon assay; format: functional, Hepacivirus hominis
Procedure, shortened: (§1)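 ET replicon cells (dicistronic HCV replicon with firefly luciferase, three adaptive mutations) seeded at 5000/well overnight in DMEM without G418; serial compound dilutions added, 3 days incubation, luciferase read by Steady-Glo. Four replicates per point; EC50 is 50% luciferase inhibition. Marginal actives given as percent inhibition versus control at 20 µM.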

[2] = Cytotoxicity against ET cells at 20uM; format: cell-based
Procedure, shortened: (§2)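 ET replicon cells seeded at 5000/well overnight without G418; serially diluted compound for 3 days; viability by tetrazolium-based CytoTox-1 proliferation assay. Four replicates; IC50 is the concentration cutting viability by 50%. Weak compounds given as percent of control at 20 µM.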

[3] = Cytotoxicity against human HepG2(2.2.15) cells assessed as uptake of neutral red dye after 24 hrs; format: cell-based; settings: HepG2 2.2.15, 24 h
Procedure, shortened: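 2.2.15 cells, confluent, dosed daily for nine consecutive days; cytotoxicity by neutral red dye uptake 24 h after the last treatment.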

Hepatitis B virus [4] = assay: Antiviral activity against HBV in human HepG2(2.2.15) cells assessed as extracellular HBV virion DNA level after 24 hrs; format: functional, organism-based; settings: HepG2 2.2.15, 24 h
Procedure, shortened: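 Confluent HBV-producing 2.2.15 cell cultures were given nine consecutive daily doses of compound. Extracellular HBV DNA was measured by quantitative blot hybridization 24 h after the last dose. Cytotoxicity was read by neutral red uptake 24 h after the last dose.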

Hepatitis C virus [5] = assay: Antiviral activity against HCV in human Huh7 cells assessed as reduction of viral level after 5 days by RNA subgenomic replicon assay; format: functional, organism-based, Hepacivirus hominis; settings: Huh-7, 120 h
Procedure, shortened: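 Huh-7 clone B subgenomic replicon cells seeded at 3000/well, compounds added in duplicate at two dilutions right after seeding; 5 days at 37 °C, 5% CO2. Total RNA isolated; replicon RNA and rRNA control amplified by multiplex one-step real-time RT-PCR. Activity as ΔCt versus no-drug control; EC50/EC90 for 50%/90% reduction.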

[6] = Cytotoxicity against human Huh7 cells assessed as rRNA level after 5 days; format: cell-based; settings: huh-7, 120 h
Procedure, shortened: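 Huh-7 cells carrying a subgenomic HCV replicon (clone B) were seeded at 3000 cells/well. Compound was added in duplicate at two dilutions right after seeding, then cells were incubated 5 days at 37 °C, 5% CO2. Total RNA was isolated, and replicon RNA and an rRNA internal control were co-amplified by one-step multiplex real-time RT-PCR.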

[7] = Cytotoxicity against ET cells; format: cell-based; settings: for IC50: ET; procedure, shortened: as §2
Hepatitis C virus [8] = assay: Antiviral activity against HCV in ET cells assessed as activity of luciferase reporter by subgenomic RNA replicon assay; format: functional, organism-based, Hepacivirus hominis; procedure, shortened: as §1
Hepatitis B virus [9] = assay: Antiviral activity against HBV in human HepG2(2.2.15) cells assessed as replication intermediates after 24 hrs; format: functional, organism-based; settings: HepG2 2.2.15, 24 h
Procedure, shortened: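 Confluent 2.2.15 cultures in 96-well format given nine consecutive daily doses; HBV DNA quantified by blot hybridization 24 h after the last treatment.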

[10] = Selectivity index, EC50 for HCV to IC50 for ET cells; format: functional
Procedure, shortened: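 SI50 from ET replicon luciferase EC50 (3-day assay) and CytoTox-1 viability IC50, each averaged from four replicates.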

Hepatitis B virus [11] = assay: Antiviral activity against adefovir-resistant HBV reverse transcriptase M204I mutant in human Huh7 cells after 4 days by intracellular HBV DNA replication assay; format: functional, organism-based; settings: Huh-7, 96 h
Procedure, shortened: (§3)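 In a 5-day transient transfection assay, cells expressed wild-type or lamivudine- or adefovir-resistant HBV mutants. After 4 days of drug treatment, intracellular HBV DNA replication intermediates were quantified by Southern blot hybridization.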

Hepatitis B virus [12] = assay: Antiviral activity against adefovir-resistant HBV reverse transcriptase 236T mutant in human Huh7 cells after 4 days by intracellular HBV DNA replication assay; format: functional, organism-based; settings: Huh-7, 96 h; procedure, shortened: as §3
Hepatitis B virus [13] = assay: Antiviral activity against adefovir-resistant wild type HBV in human Huh7 cells after 4 days by intracellular HBV DNA replication assay; format: functional, organism-based; settings: Huh-7, 96 h; procedure, shortened: as §3
Hepatitis B virus [14] = assay: Antiviral activity against adefovir-resistant HBV reverse transcriptase LM/reverse transcriptase MV double mutant in human Huh7 cells after 4 days by intracellular HBV DNA replication assay; format: functional, organism-based; settings: Huh-7, 96 h; procedure, shortened: as §3
Hepatitis B virus [15] = assay: Antiviral activity against adefovir-resistant HBV reverse transcriptase M204V mutant in human Huh7 cells after 4 days by intracellular HBV DNA replication assay; format: functional, organism-based; settings: Huh-7, 96 h; procedure, shortened: as §3
Hepatitis B virus [16] = assay: Antiviral activity against adefovir-resistant HBV reverse transcriptase L180M mutant in human Huh7 cells after 4 days by intracellular HBV DNA replication assay; format: functional, organism-based; settings: Huh-7, 96 h; procedure, shortened: as §3
Hepatitis B virus [17] = assay: Antiviral activity against lamivudine-resistant HBV reverse transcriptase L180M mutant in human Huh7 cells after 4 days by intracellular HBV DNA replication assay; format: functional, organism-based; settings: Huh-7, 96 h; procedure, shortened: as §3
Hepatitis B virus [18] = assay: Antiviral activity against lamivudine-resistant HBV reverse transcriptase M204V mutant in human Huh7 cells after 4 days by intracellular HBV DNA replication assay; format: functional, organism-based; settings: Huh-7, 96 h; procedure, shortened: as §3
Hepatitis B virus [19] = assay: Antiviral activity against lamivudine-resistant HBV reverse transcriptase LM/reverse transcriptase MV double mutant in human Huh7 cells after 4 days by intracellular HBV DNA replication assay; format: functional, organism-based; settings: Huh-7, 96 h; procedure, shortened: as §3
Hepatitis B virus [20] = assay: Antiviral activity against lamivudine-resistant HBV reverse transcriptase M204I mutant in human Huh7 cells after 4 days by intracellular HBV DNA replication assay; format: functional, organism-based; settings: Huh-7, 96 h; procedure, shortened: as §3
Hepatitis B virus [21] = assay: Antiviral activity against lamivudine-resistant wild type HBV in human Huh7 cells after 4 days by intracellular HBV DNA replication assay; format: functional, organism-based; settings: Huh-7, 96 h
Procedure, shortened: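 Transient transfection of HBV into cells, 5-day assay; compounds applied for 4 days, then intracellular HBV DNA replication intermediates quantified by Southern blot hybridization to derive EC50.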

Hepatitis B virus [22] = assay: Antiviral activity against lamivudine-resistant HBV reverse transcriptase 236T mutant in human Huh7 cells after 4 days by intracellular HBV DNA replication assay; format: functional, organism-based; settings: Huh-7, 96 h; procedure, shortened: as §3

N#Cc1cn([C@@H]2C=C(CO)[C@@H](O)[C@H]2O)c2ncnc(N)c12
Activity (Hepatitis C virus [1]): 0.5% | Activity [2]: 103.3% | IC50 [3]: > 300 µM | EC50 (Hepatitis B virus [4]): > 10 µM

C[C@@]1(O)[C@H](O)[C@@H](CO)O[C@H]1n1ccc(N)nc1=O
EC50 (Hepatitis C virus [5]): 3.5 µM | EC90 (Hepatitis C virus [5]): 11 µM | CC50 [6]: > 50 µM

Nc1ccn([C@@H]2O[C@H](CO)[C@@H](O)[C@]2(O)F)c(=O)n1
EC50 (Hepatitis C virus [5]): 1.7 µM | EC90 (Hepatitis C virus [5]): 5.3 µM | CC50 [6]: > 50 µM

Nc1ncnc2c1c(F)cn2[C@@H]1C=C(CO)[C@@H](O)[C@H]1O
Activity (Hepatitis C virus [1]): 9.5% | IC50 [3]: > 300 µM | EC50 (Hepatitis B virus [4]): > 10 µM | Activity ([7]; et): 112.7%

Nc1ncnc2c1c(Cl)cn2[C@@H]1C=C(CO)[C@@H](O)[C@H]1O
IC50 [3]: > 300 µM | EC50 (Hepatitis B virus [4]): > 10 µM | IC50 [7]: 50.1 µM | EC50 (Hepatitis C virus [8]): 14.7 µM

Nc1ncnc2c1c(Br)cn2[C@@H]1C=C(CO)[C@@H](O)[C@H]1O
IC50 [3]: > 300 µM | EC50 (Hepatitis B virus [4]): > 10 µM | IC50 [7]: 41.7 µM | EC50 (Hepatitis C virus [8]): 16.7 µM

Nc1ncnc2c1c(I)cn2[C@@H]1C=C(CO)[C@@H](O)[C@H]1O
IC50 [3]: > 300 µM | EC50 (Hepatitis B virus [4]): 0.43 µM | IC50 [7]: 15 µM | EC50 (Hepatitis C virus [8]): 2.1 µM | EC50 (Hepatitis B virus [9]): 1.6 µM

Nc1ncnc2c1c([N+](=O)[O-])cn2[C@@H]1C=C(CO)[C@@H](O)[C@H]1O
Activity [2]: 101.5% | IC50 [3]: > 300 µM | EC50 (Hepatitis B virus [4]): > 10 µM

C=Cc1cn([C@@H]2C=C(CO)[C@@H](O)[C@H]2O)c2ncnc(N)c12
Activity (Hepatitis C virus [1]): 49.2% | Activity [2]: 99.7% | IC50 [3]: > 300 µM | EC50 (Hepatitis B virus [4]): 3.3 µM | EC50 (Hepatitis B virus [9]): 10 µM

C#Cc1cn([C@@H]2C=C(CO)[C@@H](O)[C@H]2O)c2ncnc(N)c12
IC50 [3]: > 300 µM | EC50 (Hepatitis B virus [4]): 0.32 µM | IC50 [7]: 48.9 µM | EC50 (Hepatitis C virus [8]): 20.1 µM | EC50 (Hepatitis B virus [9]): 1.8 µM

NC(=O)c1cn([C@@H]2C=C(CO)[C@@H](O)[C@H]2O)c2ncnc(N)c12
IC50 [3]: 300 µM | EC50 (Hepatitis B virus [4]): > 10 µM | IC50 [7]: 11.8 µM | EC50 (Hepatitis C virus [8]): 1.8 µM

C[C@@]1(O)[C@H](O)[C@@H](CO)O[C@H]1n1cnc2c(N)ncnc21
Ratio [10]: > 66.7 | IC50 [7]: > 10 µM | EC50 (Hepatitis C virus [8]): 0.15 µM

Nc1ncnc2c1ncn2CCOCP(=O)(O)O [ADEFOVIR]
EC50 (Hepatitis B virus [11]): 1.8 µM | EC50 (Hepatitis B virus [12]): 7.7 µM | EC50 (Hepatitis B virus [13]): 1.3 µM | EC50 (Hepatitis B virus [14]): 1.6 µM | EC50 (Hepatitis B virus [15]): 1.5 µM | EC50 (Hepatitis B virus [16]): 1.6 µM

Nc1ccn([C@@H]2CS[C@H](CO)O2)c(=O)n1 [LAMIVUDINE]
EC50 (Hepatitis B virus [17]): 10 µM | EC50 (Hepatitis B virus [18]): > 100 µM | IC50 [3]: > 2000 µM | EC50 (Hepatitis B virus [19]): > 100 µM | EC50 (Hepatitis B virus [11]): 1.8 µM | EC50 (Hepatitis B virus [20]): > 100 µM | EC50 (Hepatitis B virus [21]): 0.2 µM | EC50 (Hepatitis B virus [12]): 7.7 µM | EC50 (Hepatitis B virus [13]): 1.3 µM | EC50 (Hepatitis B virus [4]): 0.048 µM | EC50 (Hepatitis B virus [14]): 1.6 µM | EC50 (Hepatitis B virus [15]): 1.5 µM | EC50 (Hepatitis B virus [9]): 0.15 µM | EC50 (Hepatitis B virus [22]): 0.3 µM | EC50 (Hepatitis B virus [16]): 1.6 µM
